ChEMBL document CHEMBL4330056, “Synthesis and Cytotoxic and Antiviral Profiling of Pyrrolo- and Furo-Fused 7-Deazapurine Ribonucleosides” (J Med Chem, 2018)
Active and inactive are the calls of the source. No cut-off for these calls is given here.

Key:
CCRF-CEM [1] = test: Induction of cell cycle arrest in human CCRF-CEM cells assessed as accumulation at G2/M phase at IC50 concentration after 24 hrs by propidium iodide-staining based flow cytometry (reference value: 19.22%); assay type: functional
HCT-116 [2] = test: Antiproliferative activity against p53 gene knocked out human HCT116 cells after 3 days by MTS assay; assay type: functional, cell-based; conditions: HCT-116, 72 h
U2OS = test: Antiproliferative activity against human U2OS cells after 3 days by MTS assay; assay type: functional, cell-based; conditions: 72 h
BJ = test: Antiproliferative activity against human BJ cells after 3 days by MTS assay; conditions: 72 h
CCRF-CEM [3] = test: Inhibition of mitosis in human CCRF-CEM cells assessed Ser10 H3 phosphorylation positive cells at IC50 concentration after 24 hrs by flow cytometry relative to total cell population (reference value: 1.36%); assay type: functional; design: scale not given: the % may be the effect or the level left
Human alphaherpesvirus 1 = test: Antiviral activity against human herpesvirus 1 HF infected in African green monkey Vero cells assessed as inhibited virus-induced cytopathic effect incubated for 3 days by XTT assay; assay type: functional, organism-based
CCRF-CEM [4] = test: Antiproliferative activity against human CCRF-CEM cells after 3 days by MTS assay; assay type: functional, cell-based; conditions: 72 h
Adenosine kinase [5] = target: T1, Adenosine kinase (Homo sapiens, UniProt P55263); test: Inhibition of recombinant human ADK using [3H]-adenosine as substrate after 20 mins by TLC scanner-based analysis relative to control
T1 sequence (P55263 whole entry): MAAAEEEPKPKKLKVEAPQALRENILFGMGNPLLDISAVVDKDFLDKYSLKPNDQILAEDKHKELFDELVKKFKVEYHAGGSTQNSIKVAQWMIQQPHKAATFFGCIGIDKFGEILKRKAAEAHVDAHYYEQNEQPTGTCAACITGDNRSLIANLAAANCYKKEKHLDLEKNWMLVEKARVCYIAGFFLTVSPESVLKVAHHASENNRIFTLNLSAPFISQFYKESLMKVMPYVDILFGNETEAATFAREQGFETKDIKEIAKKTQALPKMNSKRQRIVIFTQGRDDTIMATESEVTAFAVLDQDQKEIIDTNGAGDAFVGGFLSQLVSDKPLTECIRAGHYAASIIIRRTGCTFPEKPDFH
Procedure, shortened: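 ADK inhibition: 50 μM adenosine substrate with 10 μM test compound and 97 ng enzyme, 20 min at 37 °C.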

CCRF-CEM [6] = test: Inhibition of RNA synthesis in human CCRF-CEM cells assessed as RNA synthesis level at IC50 concentration after 24 hrs by BrU incorporation assay (reference value: 49.89%); assay type: functional; design: scale not given: the % may be the effect or the level left
Human orthopneumovirus = test: Antiviral activity against Human respiratory syncytial virus A2 infected in Hep2 cells assessed as reduction in virus-induced cytopathic effect incubated for 4 days by CellTiter-Glo viability reagent based assay; assay type: functional, organism-based
CCRF-CEM [7] = test: Induction of cell cycle arrest in human CCRF-CEM cells assessed as accumulation at G2/M phase at 5 times IC50 concentration after 24 hrs by propidium iodide-staining based flow cytometry (reference value: 19.22%); assay type: functional
CCRF-CEM [8] = test: Induction of cell cycle arrest in human CCRF-CEM cells assessed as accumulation at S phase at 5 times IC50 concentration after 24 hrs by propidium iodide-staining based flow cytometry (reference value: 41.08%); assay type: functional
K562 = test: Antiproliferative activity against human K562 cells after 3 days by MTS assay; assay type: functional, cell-based; conditions: K562, 72 h
Hepatitis C virus [9] = test: Antiviral activity against Hepatitis C virus genotype 2a infected in human Huh-luc replicon cells after 3 days by luciferase assay; assay type: functional, organism-based, Hepacivirus hominis; conditions: subtype 2a, 72 h
CCRF-CEM [10] = test: Induction of cell cycle arrest in human CCRF-CEM cells assessed as accumulation at subG1 phase at 5 times IC50 concentration after 24 hrs by propidium iodide-staining based flow cytometry (reference value: 3.45%); assay type: functional
Adenosine kinase [11] = target: T1, Adenosine kinase; test: Substrate activity at recombinant human ADK assessed as compound phosphorylation at 50 uM after 20 mins in presence of [3H]-adenosine by UPLC; assay type: ADME
HeLa S3 = test: Antiproliferative activity against human HeLaS3 cells after 72 hrs by XTT assay; assay type: functional, cell-based; conditions: HeLa S3, 72 h
A549 = test: Antiproliferative activity against human A549 cells after 3 days by MTS assay; assay type: functional, cell-based; conditions: A549, 72 h
MRC5 = test: Antiproliferative activity against human MRC5 cells after 3 days by MTS assay; conditions: MRC5, 72 h
Influenza A virus = test: Antiviral activity against Influenza A virus (A/Mexico/4108/2009(H1N1)) infected in MDCK cells assessed as inhibited virus-induced cytopathic effect incubated for 2 days by XTT assay; assay type: functional, organism-based
CCRF-CEM [12] = test: Inhibition of DNA synthesis in human CCRF-CEM cells assessed as DNA synthesis level at 5 times IC50 concentration after 24 hrs by BrdU incorporation assay (reference value: 43.39%); assay type: functional; design: scale not given: the % may be the effect or the level left
CCRF-CEM [13] = test: Induction of cell cycle arrest in human CCRF-CEM cells assessed as accumulation at G0/G1 phase at 5 times IC50 concentration after 24 hrs by propidium iodide-staining based flow cytometry (reference value: 39.70%); assay type: functional
CCRF-CEM [14] = test: Inhibition of RNA synthesis in human CCRF-CEM cells assessed as RNA synthesis level at 5 times IC50 concentration after 24 hrs by BrU incorporation assay (reference value: 49.89%); assay type: functional; design: scale not given: the % may be the effect or the level left
[15] = Antiproliferative activity against human K562-TAX cells after 3 days by MTS assay; assay type: functional, cell-based; conditions: 72 h
CCRF-CEM [16] = test: Induction of cell cycle arrest in human CCRF-CEM cells assessed as accumulation at subG1 phase at IC50 concentration after 24 hrs by propidium iodide-staining based flow cytometry (reference value: 3.45%); assay type: functional
HCT-116 [17] = test: Antiproliferative activity against human HCT116 cells after 3 days by MTS assay; assay type: functional, cell-based; conditions: HCT-116, 72 h
Coxsackievirus B3 = test: Antiviral activity against Human coxsackie B3 Nancy infected in human HeLa cells assessed as inhibited virus-induced cytopathic effect incubated for 2 days by XTT assay; assay type: functional, organism-based
CCRF-CEM [18] = test: Induction of cell cycle arrest in human CCRF-CEM cells assessed as accumulation at G0/G1 phase at IC50 concentration after 24 hrs by propidium iodide-staining based flow cytometry (reference value: 39.70%); assay type: functional
dengue virus type 2 = test: Antiviral activity against Dengue virus 2 Thailand/16681/84 infected in African green monkey Vero cells assessed as inhibition of virus replication incubated for 3 days by fluorescence microscopy; assay type: functional, organism-based
CCRF-CEM [19] = test: Induction of cell cycle arrest in human CCRF-CEM cells assessed as accumulation at S phase at IC50 concentration after 24 hrs by propidium iodide-staining based flow cytometry (reference value: 41.08%); assay type: functional
HL-60 = test: Antiproliferative activity against human HL60 cells after 72 hrs by XTT assay; assay type: functional, cell-based; conditions: HL-60, 72 h
CCRF-CEM [20] = test: Inhibition of DNA synthesis in human CCRF-CEM cells assessed as DNA synthesis level at IC50 concentration after 24 hrs by BrdU incorporation assay (reference value: 43.39%); assay type: functional; design: scale not given: the % may be the effect or the level left
[21] = Antiproliferative activity against human CEM-DNR-bulk cells after 3 days by MTS assay; conditions: 72 h
Hepatitis C virus [22] = test: Antiviral activity against Hepatitis C virus genotype 1b infected in human Huh-luc replicon cells after 3 days by luciferase assay; assay type: functional, organism-based, Hepacivirus hominis; conditions: subtype 1b, 72 h
HepG2 = test: Antiproliferative activity against human HepG2 cells after 72 hrs by XTT assay; assay type: functional, cell-based; conditions: HepG2, 72 h
CCRF-CEM [23] = test: Inhibition of mitosis in human CCRF-CEM cells assessed Ser10 H3 phosphorylation positive cells at 5 times IC50 concentration after 24 hrs by flow cytometry relative to total cell population (reference value: 1.36%); assay type: functional; design: scale not given: the % may be the effect or the level left
[24] = Cytotoxicity against human Hep2 cells assessed as reduction in cell viability after 3 days by CellTiter-Glo assay; assay type: cell-based; conditions: HEp-2 cells
[25] = Chemical stability of the compound assessed as compound remaining after 60 mins relative to control; assay type: physicochemical; conditions: read-out: Stability
[26] = Chemical stability of the compound assessed as compound remaining after 120 mins relative to control; assay type: physicochemical; conditions: read-out: Stability
[27] = Chemical stability of the compound assessed as compound remaining after 30 mins relative to control; assay type: physicochemical; conditions: read-out: Stability
[28] = Protein binding in human plasma; assay type: ADME, cell-free; conditions: read-out: PPB (converted)
[29] = Mitochondrial toxicity in human OCI-AML2 cells assessed as reduction in oxidative phosphorylation-based viability after 72 hrs by CellTiterGlo assay; assay type: cell-based
Procedure, shortened: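 OCI-AML2 leukemia cells, which rely on mitochondrial OXPHOS, treated for 3 days in a survival assay; IC50 reported.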

[30] = Metabolic stability in human liver microsomes assessed as compound remaining at 5 umol/L after 15 mins relative to control; assay type: ADME, Microsome; conditions: read-out: Stability
Procedure, shortened: (§1)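 Human microsomal fraction; percent compound remaining over time.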

[31] = Stability in human plasma assessed as compound remaining at 3.3 umol/L after 15 mins by RF-MS analysis relative to control; assay type: ADME, cell-free; conditions: read-out: Stability
[32] = Metabolic stability in human liver microsomes assessed as compound remaining at 5 umol/L after 60 mins relative to control; assay type: ADME, Microsome; conditions: read-out: Stability; procedure, shortened: as §1
[33] = Stability in human plasma assessed as compound remaining at 3.3 umol/L after 60 mins by RF-MS analysis relative to control; assay type: ADME, cell-free; conditions: read-out: Stability
[34] = Chemical stability of the compound assessed as compound remaining after 15 mins relative to control; assay type: physicochemical; conditions: read-out: Stability
[35] = Metabolic stability in human liver microsomes assessed as compound remaining at 5 umol/L after 30 mins relative to control; assay type: ADME, Microsome; conditions: read-out: Stability; procedure, shortened: as §1
[36] = Stability in human plasma assessed as compound remaining at 3.3 umol/L after 120 mins by RF-MS analysis relative to control; assay type: ADME, cell-free; conditions: read-out: Stability
[37] = Stability in human plasma assessed as compound remaining at 3.3 umol/L after 30 mins by RF-MS analysis relative to control; assay type: ADME, cell-free; conditions: read-out: Stability
[38] = Effective permeability of the compound at 20 umol/L by PAMPA; assay type: ADME; conditions: 20 µM

COc1ncnc2c1c1c(ccn1C)n2[C@@H]1O[C@H](CO)[C@@H](O)[C@H]1O
Activity (CCRF-CEM [1]): 17.2%
IC50 (HCT-116 [2]): 620 nM
IC50 (U2OS): 1300 nM
IC50 (BJ): 4500 nM
Activity (CCRF-CEM [3]): 1.48%
Activity (Human alphaherpesvirus 1): inactive
IC50 (CCRF-CEM [4]): 440 nM
IC50 (Adenosine kinase [5]): > 10000 nM
Activity (CCRF-CEM [6]): 31.19%
Activity (Human orthopneumovirus): inactive
Activity (CCRF-CEM [7]): 15.4%
Activity (CCRF-CEM [8]): 36.98%
IC50 (K562): 510 nM
EC50 (Hepatitis C virus [9]): 280 nM
Activity (CCRF-CEM [10]): 13.86%
Activity (Adenosine kinase [11]): 47%
IC50 (HeLa S3): 1530 nM
IC50 (A549): > 50000 nM
IC50 (MRC5): 50000 nM
Activity (Influenza A virus): inactive
Activity (CCRF-CEM [12]): 12.29%
Activity (CCRF-CEM [13]): 47.62%
Activity (CCRF-CEM [14]): 28.3%
IC50 [15]: > 50000 nM
Activity (CCRF-CEM [16]): 3.68%
IC50 (HCT-116 [17]): 360 nM
Activity (Coxsackievirus B3): inactive
Activity (CCRF-CEM [18]): 37.73%
Activity (dengue virus type 2): inactive
Activity (CCRF-CEM [19]): 45.08%
IC50 (HL-60): 1440 nM
Activity (CCRF-CEM [20]): 31.44%
IC50 [21]: > 50000 nM
EC50 (Hepatitis C virus [22]): 90 nM
IC50 (HepG2): 2590 nM
Activity (CCRF-CEM [23]): 1.5%
CC50 at 72 h [24]: > 44400 nM

CSc1ncnc2c1c1c(ccn1C)n2[C@@H]1O[C@H](CO)[C@@H](O)[C@H]1O
Activity (CCRF-CEM [1]): 17.36%
IC50 (HCT-116 [2]): 380 nM
remaining at 1 h [25]: 98%
IC50 (U2OS): 1410 nM
remaining at 2 h [26]: 97%
IC50 (BJ): 5160 nM
Activity (CCRF-CEM [3]): 0.33%
Activity (Human alphaherpesvirus 1): inactive
IC50 (CCRF-CEM [4]): 340 nM
IC50 (Adenosine kinase [5]): > 10000 nM
Activity (CCRF-CEM [6]): 21.43%
remaining at 0.5 h [27]: 99%
Activity (Human orthopneumovirus): inactive
fraction unbound [28]: 0.11
IC50 at 72 h [29]: 160 nM
Activity (CCRF-CEM [7]): 16.52%
remaining at 0.25 h, 5 µM [30]: 99%
Activity (CCRF-CEM [8]): 42.94%
remaining at 0.25 h, 3.3 µM [31]: 100%
IC50 (K562): 390 nM
EC50 (Hepatitis C virus [9]): 130 nM
Activity (CCRF-CEM [10]): 12.67%
Activity (Adenosine kinase [11]): 33%
IC50 (HeLa S3): 1360 nM
IC50 (A549): > 50000 nM
remaining at 1 h, 5 µM [32]: 97%
IC50 (MRC5): > 50000 nM
remaining at 1 h, 3.3 µM [33]: 98%
Activity (Influenza A virus): inactive
remaining at 0.25 h [34]: 100%
Activity (CCRF-CEM [12]): 7.8%
Activity (CCRF-CEM [13]): 40.55%
Activity (CCRF-CEM [14]): 3.56%
IC50 [15]: 50000 nM
remaining at 0.5 h, 5 µM [35]: 99%
Activity (CCRF-CEM [16]): 5.61%
IC50 (HCT-116 [17]): 300 nM
Activity (Coxsackievirus B3): inactive
Activity (CCRF-CEM [18]): 26.28%
Activity (dengue virus type 2): inactive
Activity (CCRF-CEM [19]): 56.36%
IC50 (HL-60): 580 nM
Activity (CCRF-CEM [20]): 30.41%
remaining at 2 h, 3.3 µM [36]: 98%
IC50 [21]: > 50000 nM
remaining at 0.5 h, 3.3 µM [37]: 99%
EC50 (Hepatitis C virus [22]): 40 nM
IC50 (HepG2): 1530 nM
Activity (CCRF-CEM [23]): 1.49%
CC50 at 72 h [24]: > 44400 nM
log(permeability) [38]: -5.69
